Source: PubChem (Johns Hopkins Ion Channel Center)
MrgX1 antag: human MrgX1 receptor antagonism, primary screen; Q96LB2; MRGX1-HEK293 calcium flux, Fluo-4, BAM8-22 antagonism; stronger effect = lower value; B-score at 10 µM; 310,000 compounds, 1.3% hits; AID 588676;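 active means calcium-response B-score plate-corrected more than 3 library SD below zero, starting fluorescence within 5 deviations, no agonist response on first addition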;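 further: peak minus trough fluorescence over baseline after final BAM8-22 challenge near maximal dose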
Target sequence (Q96LB2 whole entry, looked up): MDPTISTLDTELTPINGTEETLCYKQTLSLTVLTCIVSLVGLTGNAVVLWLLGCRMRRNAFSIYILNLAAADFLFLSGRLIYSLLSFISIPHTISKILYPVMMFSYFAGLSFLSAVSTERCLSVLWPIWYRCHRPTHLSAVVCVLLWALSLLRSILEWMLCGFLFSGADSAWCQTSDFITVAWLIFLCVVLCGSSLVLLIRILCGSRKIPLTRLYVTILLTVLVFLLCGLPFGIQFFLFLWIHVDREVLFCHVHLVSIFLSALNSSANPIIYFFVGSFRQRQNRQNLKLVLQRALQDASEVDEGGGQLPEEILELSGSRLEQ
MrgX1 ag: activates human MrgX1 receptor signaling; AID 588627; 310,000 compounds, 0.44% hits; MrgX1-HEK293 cells, Fluo-4 calcium fluorescence, agonist mode; stronger effect = higher value; B-score at 10 µM; Q96LB2;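 active means calcium response B-score plate-corrected fluorescence ratio at least 3 library SD, with starting fluorescence B-score inside 5 SD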
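times = overnight plating, then 30 min 37 °C plus 30 min room-temperature dye loading | assay system = stable human MrgX1 HEK293 cell line | input = fifteen thousand cells per well | signal = kinetic calcium dye fluorescence, Fluo-4 NW | dosing = compound delivered in addition one of three | read-out = B-scored fluorescence response ratio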
RGS4 inh: inhibitors of human RGS4 | P49798 | HEK293 M3R/RGS4 inducible, Fluo-4 calcium flux; stronger effect = higher value; triggered by carbachol at its EC20 | B-score at 10 µM | 310,000 compounds, 0.45% hits;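 active means B-score, a plate-corrected calcium signal, over three deviations above library mean, with baseline fluorescence within five deviations of library mean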;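 further: RGS4 expression induced by doxycycline in cells with stable M3 receptor; B-score is computed from the integrated fluorescence ratio over baseline after carbachol; higher B-score means a larger calcium signal and so more RGS4 inhibition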
Target sequence (P49798 whole entry, looked up): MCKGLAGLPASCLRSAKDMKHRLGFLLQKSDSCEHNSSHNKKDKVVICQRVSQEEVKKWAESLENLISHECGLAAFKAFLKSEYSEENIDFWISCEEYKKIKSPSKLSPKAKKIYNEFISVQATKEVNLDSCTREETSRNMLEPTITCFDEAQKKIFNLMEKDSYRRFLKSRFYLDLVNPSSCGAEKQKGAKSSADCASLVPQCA
MrgX1 PAM: human MrgX1 positive allosteric modulation, primary screen; Q96LB2; MrgX1-HEK293, Fluo-4 calcium flux, FDSS; stronger effect = higher value; 310,000 compounds, 0.63% hits; AID 588675; B-score at 10 µM;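 active means plate-corrected calcium response at least 3 library SD above typical, normal starting fluorescence, not activating the receptor alone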;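 further: compound read alongside a low EC10 to EC30 dose of BAM8-22 agonist; peak minus trough fluorescence over baseline measured at the second addition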
RGS4 act: RGS4 potentiation or activation. HEK293 M3R/inducible RGS4, carbachol calcium flux Fluo4; stronger effect = lower value. AID 463111. B-score at 10 µM. 310,000 compounds, 0.92% hits;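 active means B-score of the integrated calcium signal more than 4 SD below the library mean, with starting fluorescence not abnormally high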;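 further: negative B-score means reduced calcium response which marks RGS4 activation or potentiation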
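Reagent: ECmax carbachol challenge; Test system: M3R-expressing HEK293 line, RGS4 induced by doxycycline; Schedule: overnight RGS4 induction, 30 min dye load 37 °C, 20 min compound RT; Detection: calcium dye Fluo4 fluorescence; Read-out: Agonist-evoked peak-minus-minimum fluorescence over baseline, integrated ratio, B score.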
MrgX1 ag confirm: human MrgX1 agonism, re-confirmation screen; activation, % at 10 µM; MrgX1-HEK293, Fluo-4 calcium fluorescence, FDSS; shares compounds with MrgX1 ag; 600 compounds, 78% hits;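 active means calcium signal rise, corrected for plate position, at least 3 library SD high, with starting brightness within 5 such deviations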; further: reference of the scale not given here
HEK293 Ca flux: activity in parental HEK293 cells lacking MrgX1 | fluorescence ratio F(max-min)/F0 at 10 µM | 4,000 compounds, 2% hits | Fluo-4 calcium fluorescence, FDSS | shares compounds with MrgX1 antag | AID 624111;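 active means duplicate-averaged calcium fluorescence ratio at least three times the standard deviation of buffer wells, a nonspecific response in parental cells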
HEK293 Ca counter: counter-screen for MrgX1 allosteric activators: effect in parental HEK293 cells; shares compounds with MrgX1 antag; parental HEK293 calcium flux, Fluo-4 fluorescence ratio; stronger effect = higher value; fluorescence ratio F(max-min)/F0 at 10 µM; 4,000 compounds, 0.4% hits; AID 624114;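 active means calcium fluorescence ratio, averaged over duplicates, at least 3 SD of the buffer-well ratio, meaning a nonspecific response in receptor-free cells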;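 further: untransfected parental HEK293 lacking MrgX1 used as counterscreen for MrgX1 allosteric activators; fluorescence change taken during the second addition on a kinetic imager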
HEK293 Ca cntr2: activity in parental HEK293 cells lacking MrgX1 receptor | shares compounds with MrgX1 antag | 4,000 compounds, 8.7% hits | fluorescence ratio F(max-min)/F0 at 10 µM | AID 624115 | Fluo-4 calcium fluorescence (FDSS); stronger effect = higher value;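 active means calcium fluorescence ratio at least three times the spread of buffer wells, meaning a non-specific response in parental cells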
Starred values were filed as active, the others as inactive; i = inactive; / = no result given. A selection: hits, their analogues and other compounds. The true share with any hit is near 3.5%.

SMILES	MrgX1 antag	MrgX1 ag	RGS4 inh	MrgX1 PAM	RGS4 act	MrgX1 ag confirm	HEK293 Ca flux	HEK293 Ca counter	HEK293 Ca cntr2
CN(CCc1ccccn1)C(=S)Nc1cccc(S(=O)(=O)N(C)C)c1	i	i	i	i	i	/	/	/	/
COc1ccc(C(=O)NNC(=S)NC(=O)c2cccs2)cc1	i	122*	i	i	i	339%*	i	i	94*
CCOC(=O)Nc1ccc2c(c1)N(C(=O)N(CC)CC)c1ccccc1CC2	i	38*	i	i	i	161%*	i	i	47*
COCCN(Cc1nc(C(c2ccccc2)c2ccccc2)no1)C(C)C	i	i	i	i	i	/	/	/	/
Cc1onc(-c2ccccc2)c1C(=O)NC(=S)NNC(=O)c1ccccc1O	i	107*	i	i	i	714%*	i	i	132*
COCC(=O)c1[nH]c2ccccc2c1C	i	41*	i	i	i	196%*	i	i	i
Cc1ccc(C)c(N2CCN(C(=O)c3ccc(NC4=NC5CS(=O)(=O)CC5S4)cc3)CC2)c1 (stereo unspecified)	i	i	i	i	i	/	/	/	/
O=C(NC1CCSc2ccccc21)c1ccc(C(F)(F)F)cc1 (stereo unspecified)	i	i	i	i	i	/	/	/	/
CC(=NCCCn1ccnc1)c1c(C)[nH]n(-c2ccc([N+](=O)[O-])cc2)c1=O	i	i	i	i	i	/	/	/	/
CCOc1ccc(-n2c(=O)c3sccc3n(CC(=O)NCC3CCCO3)c2=O)cc1 (stereo unspecified)	i	i	i	i	i	/	/	/	/
Cc1ccc(NC(=O)COc2cccnc2[N+](=O)[O-])cc1S(=O)(=O)N1CCOCC1	i	i	i	i	i	/	/	/	/
c1ccc2c(c1)CNc1ccccc1C2	i	30*	i	i	i	224%*	i	i	i
Cc1ccc(N/C(N)=N/c2nc(C)cc(N3CCCCC3)n2)c(C)c1	i	34*	i	i	i	137%*	i	i	i
COC(=O)c1c(Cl)c2n3ccccc3c(C)c(-c3ccccc3)c-2c1C(=O)OC	i	27*	i	i	i	i	i	i	i
CN1CCCC1CCNc1ccc2sc3ccccc3c(=O)c2c1 (stereo unspecified)	i	50*	i	i	i	424%*	i	i	118*
O=C(O)CSCC(=O)N1N=C2/C(=C/c3ccccc3)CCCC2C1c1ccccc1 (stereo unspecified)	i	i	i	i	i	/	/	/	/
Cc1ccccc1C(=O)Nc1cccc(NC(=O)c2cccnc2)c1	i	i	i	i	i	/	/	/	/
O=C(COC(=O)[C@H](Cc1ccccc1)NC(=O)c1cccs1)NC1CCCCC1	i	30*	i	i	i	195%*	i	i	46*
C=C(C)Cn1c(-c2ccccc2)nc2ccccc21	i	31*	i	i	i	131%*	i	i	i
CCc1ccc(-c2cc(C)no2)cc1S(=O)(=O)Nc1cccc(CN2CCCC2)c1	i	i	i	i	i	/	/	/	/
O=C(CCN1CCC(c2ccccc2)C1)c1cccs1 (stereo unspecified)	i	44*	i	i	i	140%*	i	i	i
Cc1ccc(CNC(=O)C2CCCN2C(=O)Nc2ccc(C)cc2)cc1 (stereo unspecified)	i	i	i	i	i	/	/	/	/
CC(C)c1cc(=O)oc2c3c4c(cc12)CCCN4CCC3	i	i	i	i	i	/	/	/	/
CCCOc1ccc(/C=C2/C(=O)ON=C2C)cc1Cl	i	i	i	i	i	/	/	/	/
C/C(=N\Nc1ncnc2sc(C)c(C)c12)c1ccccn1	i	72*	i	i	i	499%*	0.46*	i	101*
SMILES	MrgX1 antag	MrgX1 ag	RGS4 inh	MrgX1 PAM	RGS4 act	MrgX1 ag confirm	HEK293 Ca flux	HEK293 Ca counter	HEK293 Ca cntr2
C/C(=N\NC(=O)c1cc2ccccc2cc1O)c1ccccn1	i	68*	i	i	i	458%*	i	i	109*
CC1(C)CC(=O)c2c(-c3cccnc3)n[nH]c2C1	i	29*	i	i	i	i	i	i	i
CCOC(=O)Cc1csc(N/C(=N/S(=O)(=O)c2ccc(F)cc2F)c2ccccc2)n1	i	30*	i	i	i	182%*	i	i	i
C=CCCCCc1nc2ccccc2c(=O)n1N	i	i	i	i	i	/	/	/	/
Cc1cc(C)nc(/N=C(\N)Nc2ccc(-c3ccccc3)cc2)n1	i	74*	i	i	-7.1*	300%*	i	i	i
Cn1c(=O)c(C(=O)CN2CCN(S(=O)(=O)c3ccccc3)CC2)c(N)n(Cc2ccccc2)c1=O	i	38*	i	i	i	171%*	i	i	46*
COC(=O)c1ccccc1NC(=O)C1CCN(C(=O)Cc2ccccc2)CC1	i	i	i	i	i	/	/	/	/
Clc1ccc2[nH]c3c(N4CCC5(CC4)OCCO5)ncnc3c2c1	i	42*	i	i	i	238%*	i	i	50*
O=C(N/N=C/c1ccc([N+](=O)[O-])o1)C(=O)Nc1ccc(C(=O)O)cc1	i	i	i	i	i	/	/	/	/
Nc1ncnc2c1ncn2C1O[C@H](CO)[C@@H](O)[C@@H]1O (stereo partly specified)	i	i	/	i	/	/	/	/	/
O=C(NNC(=S)NC(=O)c1ccccc1[N+](=O)[O-])c1ccc(Cl)cc1Cl	i	71*	i	i	i	218%*	i	i	i
CC(=O)c1ccc(S(=O)(=O)Nc2ccc(C(=O)NCC(c3cccs3)N3CCOCC3)cc2)cc1 (stereo unspecified)	i	i	i	i	i	/	/	/	/
